In experiment [1] the test system is Nocardia farcinica. Nature of the experiment: Antimicrobial activity against amikacin-resistant Nocardia farcinica IFM 10580 after 3 days by broth microdilution method. Type of experiment: functional. The essentials: (§1)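 Broth microdilution in BHI medium with a range of aminoglycosides. Cells were incubated at 37°C, OD600 was measured, and the MIC was read on day 3 of incubation.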

Experiment [2] concerns Nocardia farcinica. The experiment can be described thus: Antimicrobial activity against amikacin-susceptible Nocardia farcinica IFM 10152 harboring 16s rRNA A1408G mutant after 3 days by broth microdilution method. The format is functional. The essentials:
as §1
In general terms: In broth dilution the organism is exposed to a series of concentrations in liquid medium.

Experiment [3] relates to Nocardia farcinica. The experiment can be described thus: Antimicrobial activity against amikacin-susceptible Nocardia farcinica IFM 10152 harboring 16s rRNA A1408G mutant after 5 days by broth microdilution method. Type of experiment: functional. The essentials: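 Broth microdilution in BHI medium across several aminoglycosides. Cells were held at 37°C and MIC was determined from OD600 on day 5 of incubation.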

Experiment [4] concerns Nocardia farcinica. The experiment can be described thus: Antimicrobial activity against amikacin-susceptible Nocardia farcinica IFM 10152 after 3 days by broth microdilution method. Type of experiment: functional. The essentials: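 Broth microdilution in BHI medium, final inoculum 10^4 CFU/ml. Host strain carried empty pNV19 vector. Cells incubated with serial aminoglycoside concentrations at 37°C for 3 days. MIC read from OD600.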

Experiment [5] deals with Nocardia farcinica. The experiment can be described thus: Antimicrobial activity against amikacin-susceptible Nocardia farcinica IFM 10152-M2 expressing rrnA A1408G and rrnC A1408G mutant genes after 3 days by broth microdilution method. Type of experiment: functional. The settings on record: IFM 10152-M2, 72 h. The essentials:
as §1

The subject of experiment [6] is Nocardia farcinica. Nature of the experiment: Antimicrobial activity against amikacin-susceptible Nocardia farcinica IFM 10152-M3 expressing rrnA A1408G, rrnB A1408G and rrnC A1408G mutant genes after 3 days by broth microdilution method. The format is functional. The conditions noted are these: IFM 10152-M3, 72 h. The method in brief:
as §1

In experiment [7] the test system is Nocardia farcinica. Nature of the experiment: Antimicrobial activity against amikacin-susceptible Nocardia farcinica IFM 10152-M2 expressing wild type rrnB gene and plasmid encoded rrnA A1408G and rrnC A1408G mutant genes after 3 days by broth microdilution method. The format is functional. The settings on record: IFM 10152-M2, 72 h. The method in brief: as §1

Experiment [8] relates to Nocardia farcinica. Nature of the experiment: Antimicrobial activity against amikacin-susceptible Nocardia farcinica isolate IFM 10152-M2 assessed as cell growth at 1024 ug/ml after 24 hrs. The format is functional, organism-based.
Experiment [9] concerns Nocardia farcinica. The experiment can be described thus: Antimicrobial activity against amikacin-susceptible Nocardia farcinica isolate IFM 10152-M3 assessed as cell growth at 1024 ug/ml at <12 hrs. Type of experiment: functional, organism-based.
Experiment [10] relates to Nocardia farcinica. The experiment can be described thus: Antimicrobial activity against amikacin-resistant Nocardia farcinica IFM 10580 assessed as cell growth at 1024 ug/ml at <12 hrs. Type of experiment: functional, organism-based. The method in brief: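 Cells were cultured in the presence of 1,024 μg/ml amikacin and growth was followed over time.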
Experiment [11] concerns Nocardia farcinica. The experiment can be described thus: Antimicrobial activity against amikacin-susceptible Nocardia farcinica isolate IFM 10152-M2 assessed as cell growth at 1024 ug/ml after 24 hrs.

In brackets after ≈: the same amount, converted by molar mass. Activity calls are given as the source filed them. The rule behind the calls is not given here.

Consider `CN[C@H]1C[C@@H](N)[C@H](O)[C@@H](O[C@@H]2O[C@H](CO)[C@H](O)[C@H]3O[C@@]4(O[C@H]23)O[C@H]([C@H](N)CO)[C@H](O)[C@H](O)[C@H]4O)[C@@H]1O`, for which the MIC against Nocardia farcinica [1] (IFM 10580, 72 h) is 32 µg/mL (≈ 60.7 µM); against Nocardia farcinica [2] (IFM 10152, 72 h), 32 µg/mL (≈ 60.7 µM); against Nocardia farcinica [3] (IFM 10152, 120 h), 32 µg/mL (≈ 60.7 µM); with Nocardia farcinica [4] (IFM 10152, 72 h), 32 µg/mL (≈ 60.7 µM).
As for `NC[C@H]1O[C@H](O[C@H]2[C@H](O)[C@@H](O[C@H]3O[C@H](CO)[C@@H](O)[C@H](N)[C@H]3O)[C@H](N)C[C@@H]2N)[C@H](O)[C@@H](O)[C@@H]1O` [KANAMYCIN], the MIC was above 1020 µg/mL in the experiment with Nocardia farcinica [1] (IFM 10580, 72 h); above 1020 µg/mL in the experiment on Nocardia farcinica [2] (IFM 10152, 72 h); above 1020 µg/mL in the experiment with Nocardia farcinica [3] (IFM 10152, 120 h); 256 µg/mL (≈ 528 µM) in the experiment with Nocardia farcinica [4] (IFM 10152, 72 h).
Turning to GENTAMICIN, the MIC in the experiment with Nocardia farcinica [1] is above 1020 µg/mL; against Nocardia farcinica [2] it was 256 µg/mL; in the experiment on Nocardia farcinica [3] it was above 1020 µg/mL; in the experiment with Nocardia farcinica [4] it was 64 µg/mL.
Take `CN[C@@H]1[C@@H](O[C@H]2O[C@H](CO)[C@@H](N)[C@H](O)[C@H]2O)OC2C[C@@H](N)[C@@H](O[C@H]3[C@H](O)[C@@H](O)[C@H](N)C[C@@H]3N)OC2[C@@H]1O` (some centres undefined) [APRAMYCIN]: the MIC is above 1020 µg/mL with Nocardia farcinica [1] (IFM 10580, 72 h); 64 µg/mL (≈ 119 µM) against Nocardia farcinica [2] (IFM 10152, 72 h); 256 µg/mL (≈ 474 µM) in the experiment with Nocardia farcinica [3] (IFM 10152, 120 h); 32 µg/mL (≈ 59.3 µM) in the experiment with Nocardia farcinica [4] (IFM 10152, 72 h).
Consider `CCN[C@@H]1C[C@H](N)[C@@H](O[C@H]2OC(CN)=CC[C@H]2N)[C@H](O)[C@H]1O[C@H]1OC[C@](C)(O)[C@H](NC)[C@H]1O` [NETILMICIN], for which the MIC against Nocardia farcinica [1] (IFM 10580, 72 h) is above 1020 µg/mL; in the experiment with Nocardia farcinica [2] (IFM 10152, 72 h), 4 µg/mL (≈ 8.41 µM); in the experiment with Nocardia farcinica [3] (IFM 10152, 120 h), 32 µg/mL (≈ 67.3 µM); against Nocardia farcinica [4] (IFM 10152, 72 h) it was below 1 µg/mL.
In the same order, the values of `NC[C@H]1O[C@H](O[C@H]2[C@H](O[C@@H]3O[C@H](CO)[C@@H](O)[C@H]3O)[C@@H](O)[C@H](N)C[C@@H]2N)[C@H](N)[C@@H](O)[C@@H]1O` [RIBOSTAMYCIN] are above 1020 µg/mL, above 1020 µg/mL, above 1020 µg/mL and 256 µg/mL (≈ 563 µM).
Take `NCC[C@H](O)C(=O)N[C@@H]1C[C@H](N)[C@@H](O[C@H]2O[C@H](CN)[C@@H](O)[C@H](O)[C@H]2O)[C@H](O)[C@H]1O[C@H]1O[C@H](CO)[C@@H](O)[C@H](N)[C@H]1O` [AMIKACIN]: the MIC with Nocardia farcinica [1] (IFM 10580, 72 h) was above 1020 µg/mL; against Nocardia farcinica [2] (IFM 10152, 72 h) it was 64 µg/mL (≈ 109 µM); against Nocardia farcinica [3] (IFM 10152, 120 h), above 1020 µg/mL; against Nocardia farcinica [5], below 1 µg/mL; against Nocardia farcinica [6], above 1020 µg/mL; with Nocardia farcinica [7] it was above 1020 µg/mL. In the experiment on Nocardia farcinica [4] (IFM 10152, 72 h), the MIC was below 1 µg/mL. Besides, the result in the experiment on Nocardia farcinica [8], with Nocardia farcinica [9], with Nocardia farcinica [10] and with Nocardia farcinica [11] was inactive.
As for `NC[C@@H]1O[C@H](O[C@H]2[C@@H](O)[C@H](O[C@@H]3[C@@H](O)[C@H](N)C[C@H](N)[C@H]3O[C@H]3O[C@H](CO)[C@@H](O)[C@H](O)[C@H]3N)O[C@@H]2CO)[C@H](N)[C@@H](O)[C@@H]1O` [PAROMOMYCIN], the MIC is above 1020 µg/mL with Nocardia farcinica [1] (IFM 10580, 72 h); above 1020 µg/mL in the experiment with Nocardia farcinica [2] (IFM 10152, 72 h); above 1020 µg/mL in the experiment on Nocardia farcinica [3] (IFM 10152, 120 h); 8 µg/mL (≈ 13 µM) against Nocardia farcinica [4] (IFM 10152, 72 h).
Take `NC[C@H]1O[C@H](O[C@H]2[C@H](O)[C@@H](O[C@H]3O[C@H](CO)[C@@H](O)[C@H](N)[C@H]3O)[C@H](N)C[C@@H]2N)[C@H](N)C[C@@H]1O` [TOBRAMYCIN]: the MIC in the experiment with Nocardia farcinica [1] (IFM 10580, 72 h) is above 1020 µg/mL; against Nocardia farcinica [2] (IFM 10152, 72 h), 64 µg/mL (≈ 137 µM); against Nocardia farcinica [3] (IFM 10152, 120 h) it was above 1020 µg/mL; in the experiment with Nocardia farcinica [4] (IFM 10152, 72 h) it was 32 µg/mL (≈ 68.4 µM).
As for `NCC[C@H](O)C(=O)N[C@@H]1C[C@H](N)[C@@H](O[C@H]2O[C@H](CN)CC[C@H]2N)[C@H](O)[C@H]1O[C@H]1O[C@H](CO)[C@@H](O)[C@H](N)[C@H]1O` [ARBEKACIN], the MIC against Nocardia farcinica [1] (IFM 10580, 72 h) is above 1020 µg/mL; with Nocardia farcinica [2] (IFM 10152, 72 h), 2 µg/mL (≈ 3.62 µM); in the experiment on Nocardia farcinica [3] (IFM 10152, 120 h), above 1020 µg/mL; with Nocardia farcinica [4] (IFM 10152, 72 h) it was below 1 µg/mL.
As to `NC[C@@H]1O[C@H](O[C@H]2[C@@H](O)[C@H](O[C@@H]3[C@@H](O)[C@H](N)C[C@H](N)[C@H]3O[C@H]3O[C@H](CN)[C@@H](O)[C@H](O)[C@H]3N)O[C@@H]2CO)[C@H](N)[C@@H](O)[C@@H]1O` [FRAMYCETIN], the MIC in the experiment with Nocardia farcinica [1] (IFM 10580, 72 h) was above 1020 µg/mL; in the experiment with Nocardia farcinica [2] (IFM 10152, 72 h), above 1020 µg/mL; against Nocardia farcinica [3] (IFM 10152, 120 h), above 1020 µg/mL; in the experiment with Nocardia farcinica [4] (IFM 10152, 72 h) it was 16 µg/mL (≈ 26 µM).
Consider `CN[C@@H]1[C@@H](O)[C@@H](O[C@@H]2[C@@H](O)[C@H](O[C@H]3O[C@H](CN)[C@@H](O)[C@H](O)[C@H]3O)[C@@H](N)C[C@H]2NC(=O)[C@@H](O)CN)OC[C@]1(C)O` [ISEPAMICIN], for which the MIC is above 1020 µg/mL in the experiment on Nocardia farcinica [1] (IFM 10580, 72 h); 16 µg/mL (≈ 28.1 µM) in the experiment with Nocardia farcinica [2] (IFM 10152, 72 h); 128 µg/mL (≈ 225 µM) in the experiment with Nocardia farcinica [3] (IFM 10152, 120 h); below 1 µg/mL against Nocardia farcinica [4] (IFM 10152, 72 h).
With `CN[C@@H]1[C@H](O[C@H]2[C@H](O[C@H]3[C@H](O)[C@@H](O)[C@H](N=C(N)N)[C@@H](O)[C@@H]3N=C(N)N)O[C@@H](C)[C@]2(O)C=O)O[C@@H](CO)[C@H](O)[C@H]1O` [STREPTOMYCIN], the MIC was 128 µg/mL (≈ 220 µM) against Nocardia farcinica [1] (IFM 10580, 72 h); 64 µg/mL (≈ 110 µM) against Nocardia farcinica [2] (IFM 10152, 72 h); 128 µg/mL (≈ 220 µM) against Nocardia farcinica [3] (IFM 10152, 120 h); 64 µg/mL (≈ 110 µM) in the experiment with Nocardia farcinica [4] (IFM 10152, 72 h).

What is called MIC is the least concentration at which growth counts as inhibited. A lower MIC goes with a more susceptible organism.
